Screens: PubChem BioAssay, The Scripps Research Institute Molecular Screening Center
Tb MetRS inh = blocks T. brucei methionyl-tRNA synthetase activity | purified T. brucei MetRS, ATP depletion, Kinase-Glo luminescence | inhibition, % at 11.9 µM | actives 0.4% (n = 360,000);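 active = inhibition above a per-plate cutoff of the control wells' mean inhibition plus 3 SD, cut at about 5.5% in these data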;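 note: 0% = DMSO wells median and 100% = median of wells with control inhibitor compound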
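Material – parasite MetRS enzyme · Medium – HEPES-MgCl2-KCl buffer plus DTT, spermine, BSA, pyrophosphatase · Reagent – ATP, methionine and E. coli bulk tRNA substrates · Times – 15 min enzyme-compound preincubation, 2 h reaction, 10 min detection, 25 °C · Measured by – luminescence of leftover ATP · Evaluation – percent inhibition relative to median high and low control wells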
ADAM17 inh = inhibits human ADAM17; P78536; recombinant ADAM17, EDANS/DABCYL FRET peptide cleavage; inhibition, % at 6.95 µM; actives 0.83% (n = 370,000); AID 720648;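 active = inhibition above the mean of compounds lying between control limits plus 3 SD, set per campaign, cut at about 8.5% in these data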;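 note: 0% = DMSO-only wells as the low control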
PLC-gamma1 inh = PLC-gamma1 (human) inhibition, primary screen; purified PLC-gamma1, fluorogenic substrate, fluorescence; inhibition, % at 12.2 µM; actives 0.84% (n = 370,000); AID 720700; in the data active = inhibition above about 9.5%
Target sequence (P19174 whole entry, looked up): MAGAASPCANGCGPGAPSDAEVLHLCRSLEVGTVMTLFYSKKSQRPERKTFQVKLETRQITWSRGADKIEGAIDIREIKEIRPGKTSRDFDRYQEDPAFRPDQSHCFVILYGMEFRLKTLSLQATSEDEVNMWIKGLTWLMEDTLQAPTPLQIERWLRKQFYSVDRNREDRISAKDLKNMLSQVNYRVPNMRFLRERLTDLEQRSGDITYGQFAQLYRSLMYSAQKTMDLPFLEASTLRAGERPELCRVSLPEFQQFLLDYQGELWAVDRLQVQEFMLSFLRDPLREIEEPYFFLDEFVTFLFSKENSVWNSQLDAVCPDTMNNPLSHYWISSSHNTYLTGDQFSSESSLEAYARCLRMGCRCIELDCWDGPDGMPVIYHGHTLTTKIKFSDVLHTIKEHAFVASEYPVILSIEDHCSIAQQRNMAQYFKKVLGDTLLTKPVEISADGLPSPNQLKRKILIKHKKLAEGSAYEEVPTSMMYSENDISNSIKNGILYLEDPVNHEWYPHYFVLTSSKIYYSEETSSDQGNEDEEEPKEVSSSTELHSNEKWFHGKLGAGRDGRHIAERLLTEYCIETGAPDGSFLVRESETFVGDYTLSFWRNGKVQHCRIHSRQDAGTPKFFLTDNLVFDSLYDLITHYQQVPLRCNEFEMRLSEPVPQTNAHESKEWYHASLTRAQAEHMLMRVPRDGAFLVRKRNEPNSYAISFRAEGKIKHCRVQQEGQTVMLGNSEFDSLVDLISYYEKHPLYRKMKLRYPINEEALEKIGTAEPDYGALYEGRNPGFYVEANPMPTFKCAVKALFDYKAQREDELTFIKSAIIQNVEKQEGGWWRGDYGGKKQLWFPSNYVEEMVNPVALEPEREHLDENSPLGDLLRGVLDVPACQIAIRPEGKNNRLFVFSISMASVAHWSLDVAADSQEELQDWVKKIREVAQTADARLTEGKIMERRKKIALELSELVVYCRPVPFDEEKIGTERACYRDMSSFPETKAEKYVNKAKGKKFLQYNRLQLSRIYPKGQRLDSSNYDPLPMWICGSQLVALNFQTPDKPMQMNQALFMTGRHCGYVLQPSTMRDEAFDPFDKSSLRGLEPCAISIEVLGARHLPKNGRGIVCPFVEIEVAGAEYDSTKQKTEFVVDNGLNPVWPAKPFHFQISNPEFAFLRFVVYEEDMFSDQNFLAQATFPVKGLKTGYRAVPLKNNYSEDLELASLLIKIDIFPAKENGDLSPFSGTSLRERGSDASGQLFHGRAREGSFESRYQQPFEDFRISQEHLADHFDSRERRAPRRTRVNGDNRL
PLC-beta3 inh = PLC-beta3 (human) inhibition, primary screen; Q01970; Purified PLC-beta3, fluorogenic substrate, fluorescence; inhibition, % at 12.2 µM; actives 0.18% (n = 370,000); in the data active = inhibition above about 11%;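 note: 0% = median of compound wells on plate and 100% = full blocker control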
ADAM10 inh = inhibits human ADAM10 | O14672 | recombinant ADAM10, EDANS/DABCYL FRET peptide cleavage, 3 h | inhibition, % at 7 µM | actives 0.62% (n = 370,000) | AID 720582;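 active = inhibition above a per-campaign cutoff equal to the mean of compounds falling between control-based bounds plus 3 SD, cut at about 20% in these data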;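 note: 0% = DMSO wells while the 100% control is not disclosed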
ADAM10 ctr = counter-screen for ADAM17 exosite inhibitors: inhibitors of human ADAM10. shares compounds with ADAM17 inh. recombinant ADAM10, EDANS/DABCYL FRET peptide cleavage, 3 h. inhibition, % at 6.95 µM. actives 47% (n = 2,900). AID 743256;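 active = mean inhibition over the triplicate runs exceeds the activity threshold set in the earlier primary screen, cut at about 20% in these data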;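 note: 0% = DMSO wells and 100% = marimastat wells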
ADAM17 confirm = confirmation of inhibitors of human ADAM17; shares compounds with ADAM17 inh; recombinant ADAM17, EDANS/DABCYL QFRET peptide cleavage; inhibition, % at 6.95 µM; actives 65% (n = 2,900);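 active = mean inhibition across replicates above the hit cutoff set in the primary screen, cut at about 8.5% in these data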;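 note: 0% = DMSO wells and 100% = marimastat wells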
* = called active by the depositor; i = inactive; . = no result given. In the library only some 2.3% were active in any assay of this set; here they are far more common.

SMILES	Tb MetRS inh	ADAM17 inh	PLC-gamma1 inh	PLC-beta3 inh	ADAM10 inh	ADAM10 ctr	ADAM17 confirm
CC(=O)NS(=O)(=O)c1ccc(N=NN2CCCCCC2)cc1	-0.5	0.4	1.6	5.9	5.8	.	.
O=C(c1ccc([N+](=O)[O-])cc1Cl)N1CCN(c2ccccn2)CC1	-0.6	-0.6	3.9	-4.2	-1.1	.	.
CCOC(=O)[C@@H]1[C@H]2COc3ccc(Br)cc3[C@H]2N2C(=O)N(c3ccc(C)cc3)C(=O)[C@]12C	0.1	8.8*	-0.4	0.3	14.4	33.2*	21.7*
N/C(=N\N=C\c1ccc(O)cc1)c1nonc1N	0.5	10.5*	10.7*	9.1	14.3	16.7	9.2*
Cc1ccc(S(=O)(=O)Nc2cc(Cl)c(O)c3ncccc23)cc1	-0.3	14.2*	-8.9	-14.6	11.1	8.4	16.7*
O=C(CSCc1ccc(Cl)cc1)Nc1ccccc1O	0.6	2.9	-0.8	0.8	6.1	.	.
COC(=O)[C@]12CCCCC=C1N(CCc1ccc(OC)c(OC)c1)C(=O)[C@H](CC(=O)NCc1cccc(C(F)(F)F)c1)C2	0.0	8.8*	3.4	3.4	13.0	24.2*	14.9*
CCOc1ccc(C(=O)NCC(=O)NCC(c2cccs2)N2CCOCC2)cc1 (stereo unspecified)	-0.2	-0.5	1.7	-0.6	-2.7	.	.
O=C(Nc1ccc(Nc2ccccc2)cc1)c1ccc(Cl)c([N+](=O)[O-])c1	0.1	8.6*	3.2	-4.4	16.7	27.7*	18.4*
C[C@@H](OC(=O)N1CCCCC1)[C@H]1O[C@]2(C)CCCC[C@H]1O2	-0.3	9.4*	11.3*	7.0	9.2	12.8	8.6
COc1ccc(N2CCN(C(=O)CN(c3cccc(Br)c3)S(C)(=O)=O)CC2)cc1	-0.6	13.5*	8.2	7.9	8.5	3.7	-0.7
O=C(NCCCN1CCCC1=O)C(=O)NCC1OCCCN1S(=O)(=O)c1ccccc1 (stereo unspecified)	-0.2	-1.3	-1.0	2.0	1.7	.	.
Cc1cc(C)c(NC(=O)COC(=O)c2cccc3c2C(=O)c2ccccc2C3=O)c(C)c1	-0.6	-1.3	4.0	2.5	3.9	.	.
O=C(c1cc(COc2c(F)cccc2F)on1)N1CCC(c2ccccc2Cl)C1 (stereo unspecified)	-0.3	9.5*	5.4	-2.1	19.0	12.7	10.8*
COC(=O)[C@H](Cc1c[nH]c2ccccc12)NC(=O)NCc1ccc(OC)c(OC)c1	-0.1	-2.3	4.0	-1.9	-0.1	.	.
CC1(C)CC(N2CCCC2)=CC(=[N+]2CCCC2)C1	-0.3	-0.6	9.3	2.2	14.1	.	.
COc1ccc(NC(=O)c2cc(-c3cc(Cl)ccc3C)n[nH]2)c(OC)c1	0.0	9.9*	-1.0	-4.3	16.3	22.7*	10.5*
O=C(Nc1ccc2c(c1)CCC2)c1cccc(S(=O)(=O)N2CCN(c3ccccc3)CC2)c1	-1.1	9.1*	-8.2	-11.9	16.4	20.0*	14.8*
Cc1cc(/C([O-])=C(/C(=S)Nc2ccc(F)cc2)[n+]2ccccc2)c(C)n1Cc1ccccc1Cl	-0.3	-4.7	-10.8	-26.3	-6.7	.	.
COc1ccc(S(=O)(=O)N2CCOCC2)cc1NC(=O)CO/N=C/c1ccccc1OC(F)F	-0.6	3.7	5.6	0.0	7.1	.	.
O=C(Nc1ccc2c(c1)OCCO2)C(C1CC1)N1CCN(c2ccc(C(F)(F)F)cn2)CC1 (stereo unspecified)	-0.3	8.8*	-4.7	-7.7	9.2	17.3	10.8*
CCN(CC)C(=O)C1=C(C)N(CCCN2CCCC2=O)C(=O)C(CC(=O)NCc2ccco2)C1 (stereo unspecified)	-1.2	-4.6	4.4	-0.1	-18.6	.	.
Cc1ccc(CNC(=O)COC(=O)c2cccc(S(=O)(=O)N3CCCCC3)c2)cc1	-0.1	-2.7	-1.6	-7.7	-6.3	.	.
O=C(Nc1ccc(S(=O)(=O)C(F)F)cc1)c1cccc(S(=O)(=O)N2CCOCC2)c1	-1.0	11.8*	9.3	7.7	13.5	14.0	9.0*
CC(C)(C)OC(=O)N1CCCC(C(=O)Nc2cccc(C(=O)NCCCc3ccccc3)c2)C1 (stereo unspecified)	0.0	12.0*	4.0	8.6	9.9	19.7	10.4*
SMILES	Tb MetRS inh	ADAM17 inh	PLC-gamma1 inh	PLC-beta3 inh	ADAM10 inh	ADAM10 ctr	ADAM17 confirm
COc1ccc(CCNc2oc(COc3ccccc3F)nc2C#N)cc1OC	-1.4	2.1	-0.1	0.6	9.8	.	.
O=c1c2cc(N3CCOCC3)ccc2[nH]c(=S)n1Cc1ccco1	-0.4	-27.2	i	i	-85.3	.	.
CC(C)Cc1nc2ccccc2[nH]1	-0.4	-3.0	1.2	-6.8	-5.4	.	.
O=C(NCCc1ccccc1)C(=O)c1c[nH]c2ccccc12	1.0	-0.5	2.3	-10.4	9.8	.	.
O=C(c1ccc(F)cc1)N1CCC(C(=O)N2CCN(S(=O)(=O)c3cccc(Cl)c3)CC2)CC1	-0.5	9.6*	3.0	-4.3	-3.6	-6.9	2.3
Cc1ccc(C(C)C)cc1-n1nnc(-c2cccc(Cc3ccc4ccccc4c3)c2)c1C(C)O (stereo unspecified)	-0.9	17.5*	5.8	5.7	16.3	31.1*	17.9*
COc1cccc(C(C)(O)c2nc(-c3csc4ccccc34)cs2)c1 (stereo unspecified)	-0.1	9.5*	2.8	5.6	12.3	33.0*	16.1*
NNC(=O)Nc1cccc(C(F)(F)F)c1	-0.9	-2.0	-2.2	-8.8	-3.6	.	.
O=C(Cc1ccccc1Cl)Nc1ccc(S(=O)(=O)Nc2nccs2)cc1	0.1	-3.7	0.5	-8.1	3.2	.	.
CCn1nc(C)c(CN2CCC(C(=O)Nc3cccc(-c4cccc(Cl)c4)c3)CC2)c1C	-0.4	-0.4	1.1	-1.5	7.1	.	.
CCCCNS(=O)(=O)c1ccc(NC(=O)C(Sc2ccccc2)c2ccccc2)cc1 (stereo unspecified)	-0.4	17.3*	4.8	6.9	37.6*	46.3*	27.2*
Cc1ccc(OCC(=O)OCC(=O)c2cccc([N+](=O)[O-])c2)cc1C	-0.5	-6.8	-1.4	-3.9	1.2	.	.
COc1cccc(Cn2cnc3c(NS(=O)(=O)c4cc(Cl)ccc4Cl)c(C)c(C)cc32)c1	-0.6	8.9*	3.7	1.2	19.6	20.1*	10.6*
CCc1ccc(C(=O)Nc2cc(S(=O)(=O)N3CCOCC3)ccc2N2CCOCC2)cc1	-0.3	9.1*	5.6	-2.2	5.8	-3.8	2.9
